Measurements reported in article PMC5510570 (The Journal of organic chemistry, 2017).
pIC50: −log10 of the molar value. Entries after “also recorded” stand apart in the source; their conditions may differ.

How the values were obtained:
Type in all cases: cell-based
human HEp2 cells [1] = assay: Phototoxicity; details: for pIC50: read-out: Phototoxicity IC50, 1.5 J/cm^2 light dose, up to 100 μM
In short: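 HEp2 cells were grown in 50:50 DMEM:AMEM with 5% FBS and 1% penicillin/streptomycin, plated at 7500 cells/well and grown 48 h. Cells were loaded 24 h with test compound at 0–100 μM (from 32 mM DMSO stock), washed with PBS and given fresh medium. They were irradiated 20 min with a 600 W water-filtered halogen lamp (~1.5 J/cm²) and incubated 24 h. Viability was read with 20% CellTiter Blue (4 h, 570/615 nm), normalized to untreated (100%) and 0.2% saponin (0%).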

human HEp2 cells [2] = assay: Time-dependent cellular uptake; details: for Cellular uptake at 24 h: 10 μM compound; for Cellular uptake (in words): 0-24 h
In short: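 HEp2 cells, cultured and plated as for cytotoxicity, were exposed to 10 μM test compound for 0, 1, 2, 4, 8 and 24 h. Cells were PBS-washed and lysed in 0.25% Triton X-100/PBS, and fluorescence was read at 485/590 nm against a compound standard curve (0.3125–10 μM). Cell number was measured by CyQuant against a 10⁴–10⁵ cell standard curve. Uptake was expressed as nM compound per cell.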

human HEp2 cells [3] = assay: Dark cytotoxicity; details: read-out: Dark toxicity IC50, in the dark, up to 200 μM, incubated overnight
In short: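 HEp2 cells kept in 50:50 DMEM:AMEM with 5% FBS and 1% penicillin/streptomycin, seeded at 7500 per well and grown 48 h. Dosed at 0, 6.25, 12.5, 25, 50, 100 and 200 μM final, diluted from DMSO stock, overnight at 37°C, 5% CO₂. Washed with PBS, then 20% CellTiter Blue medium for 4 h, read at 570/615 nm. Untreated set to 100%, 0.2% saponin to 0%.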

Row | Cellular uptake at 24 h (human HEp2 cells [2]) | Time at which uptake plateau was reached (human HEp2 cells [2]; 10 μM) | Molecule | Phototoxicity (in words) (human HEp2 cells [1]; light irradiation 1.5 J/cm^2, up to 100 μM) | pIC50 (human HEp2 cells [1]) | Cellular uptake (in words) (human HEp2 cells [2]; 10 μM) | pIC50 (human HEp2 cells [3])
1 | 0.058±0.028 nM/cell | – | 2,3,5,6,8-Pentaphenyl-BODIPY [BODIPY 4] | slight phototoxicity | < 4.00 | very low uptake; also recorded: accumulated the least | < 3.70
2 | 1.2±0.10 nM/cell | – | 3,5,8-Triphenyl-2,6-dichloro-BODIPY [BODIPY 2] | – | < 4.00 | taken-up faster and more efficiently at all times investigated; also recorded: accumulated the most within cells after 24 hours | < 3.70
3 | 0.14±0.01 nM/cell | – | 3,5,8-Triphenyl-2,6-dithienyl-BODIPY [BODIPY 3] | – | < 4.00 | very low uptake | < 3.70
4 | 0.14±0.01 nM/cell | – | 8-(4-Benzyloxycarbonylphenyl)-3,5-di(4-methoxyphenyl)-2,6-dichloro-BODIPY [BODIPY 6a] | – | < 4.00 | – | < 3.70
5 | 0.12±0.01 nM/cell | – | 8-(4-Cyanophenyl)-3,5-di(4-methoxyphenyl)-2,6-dithienyl-BODIPY [BODIPY 7] | – | < 4.00 | – | < 3.70
6 | 0.51±0.01 nM/cell | – | COc1ccc(C2=[N+]3C(=C(c4ccc(C#N)cc4)c4cc(Cl)c(-c5ccc(OC)cc5)n4[B-]3(F)F)C=C2Cl)cc1 [BODIPY 6b, 8-(4-Cyanophenyl)-3,5-di(4-methoxyphenyl)-2,6-dichloro-BODIPY] | – | < 4.00 | higher cellular uptake; also recorded: highest cellular uptake | < 3.70
7 | 0.79±0.13 nM/cell | 8 h | COc1ccc(C2=CC3=C(c4ccc(C#N)cc4)c4cc(-c5ccc(C#N)cc5)c(-c5ccc(OC)cc5)n4[B-](F)(F)[N+]3=C2c2ccc(OC)cc2)cc1 [BODIPY 8, 8-(4-Cyanophenyl)-3,5-di(4-methoxyphenyl)-2-(4-methoxyphenyl)-6-(4-cyanophenyl)-BODIPY] | – | < 4.00 | higher cellular uptake; also recorded: highest cellular uptake | < 3.70
